The text below walks through data of ChEMBL document CHEMBL2177000, “Pharmacokinetic optimization of class-selective histone deacetylase inhibitors and identification of associated candidate predictive biomarkers of hepatocellular carcinoma tumor response” (J Med Chem, 2012).

One data set relates to Bel-7402. The data set is classed as functional, Homo sapiens.
The subject of another data set is SMMC-7721. The data set is classed as functional, Homo sapiens.
The test system of data set [1] is Mus musculus. Nature of the data set: Oral bioavailability in BALB/C mouse at 10 mg/kg by LC-MS/MS method. Type of data set: ADME, organism-based. Conditions: in vivo. Put shortly:
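Bioavailability from single-dose iv (2 mg/kg, 5% DMSO/40% PEG400/55% saline) and oral gavage (10 mg/kg, 0.445% microcrystalline cellulose microsuspension) studies in BALB/C nude mice (N = 16 per arm); plasma at eight (po) or nine (iv) time points, LC-MS/MS, noncompartmental analysis.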

Data set [2] has as its system Mus musculus. In words: Tmax in BALB/C mouse at 10 mg/kg, po or 2 mg/kg, iv by LC-MS/MS method. The data set is classed as ADME, organism-based. Conditions: in vivo. Put shortly:
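Single-dose PK: iv bolus 2 mg/kg in 5% DMSO/40% PEG400/55% saline and/or oral gavage 10 mg/kg as 0.445% microcrystalline cellulose microsuspension; BALB/C nude mice (15−20 g, N = 16 per arm) or male Sprague−Dawley rats (250 ± 20 g, N = 3). Blood at eight (po) or nine (iv) time points into sodium heparin, plasma by LC-MS/MS, noncompartmental analysis.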

A short description of data set [3]: Solubility in 50 mM phosphate buffer at pH 6.5 by HPLC method. Type of data set: physicochemical. In outline: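 10 mM DMSO stock dried, residue redissolved in 50 mM phosphate buffer pH 6.5, stirred 1 h and shaken 2 h, left overnight, filtered and analysed by HPLC against calibration standards of 50−500 μM diluted from the DMSO stock.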
Data set [4] has as its system SGC-7901. Nature of the data set: Inhibition of Class 1 histone deacetylase in human SGC7901 cells assessed as […] at 0.6 to 5 uM incubated for 24 hrs by Western blot method. The data set is classed as cell-based. Put shortly:
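SGC-7901 cells (1 × 10^6) seeded overnight, treated 24 h at indicated concentrations; lysed on ice with protease inhibitor, 15 000 g supernatant; 30 μg protein by SDS-PAGE, nitrocellulose, antibody probing for acetylated histone H3 and p21, ECL detection.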

Data set [5] deals with Mus musculus. In words: Up-regulation of CDKN2B gene expression in human hepatocellular carcinoma patient tumor xenografted in BALB/C mouse at 100 mg/kg, po administered every other day for 4 weeks by […]. Type of data set: functional, organism-based. Also on record: dose 100 mg/kg. In outline:
(§1)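 Patient HCC tumor fragments (3 × 3 × 3 mm3) implanted subcutaneously in female BALB/c nu/nu mice; at ~200 (150−250) mm3 dosed orally Q2D 100 mpk in 15% Kleptose pH 4.5 tartaric buffer for about four weeks. Tumor RNA (TRIzol, DNase I) run on 22-gene qRT-PCR array, normalized to GAPDH/β-glucuronidase by ΔCt, fold change versus day 0.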
For orientation: A xenograft is tissue or cells of one species grown in another, often human tumour cells in immunodeficient mice.

Data set [6] has as its system SGC-7901. Nature of the data set: Induction of cell cycle arrest in human SGC7901 cells assessed as reduction in accumulation at S phase incubated for 24 hrs by flow cytometry. The data set is classed as functional, cell-based. Put shortly:
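SGC-7901 cells (1 × 10^5, about 50% confluent) treated 24 h with a concentration series; fixed in chilled 70% ethanol 1 h at 4 °C, stained 1 h at room temperature with propidium iodide (50 μg/mL) plus RNase A and 0.05% Triton X-100; analysed by flow cytometry.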
(In general: Flow cytometry measures light scatter and fluorescence of single cells or particles in a stream.)

Data set [7] concerns Mus musculus. In words: Up-regulation of HIC1 gene expression in human hepatocellular carcinoma patient tumor xenografted in BALB/C mouse at 100 mg/kg, po administered every other day for 4 weeks by […]. The data set is classed as functional, organism-based. Also on record: dose 100 mg/kg. Put shortly: as §1
Data set [8] concerns Mus musculus. In words: Up-regulation of CTGF gene expression in human hepatocellular carcinoma patient tumor xenografted in BALB/C mouse at 100 mg/kg, po administered every other day for 4 weeks by […]. The data set is classed as functional, organism-based. Also on record: dose 100 mg/kg. Put shortly:
as §1

In data set [9] the test system is Mus musculus. In words: Down-regulation of WNT5A gene expression in human hepatocellular carcinoma patient tumor xenografted in BALB/C mouse at 100 mg/kg, po administered every other day for 4 weeks by […]. Type of data set: functional, organism-based. Also on record: dose 100 mg/kg. In outline:
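Patient-derived HCC xenografts dosed 100 mpk Q2D PO; tumor total RNA (TRIzol, DNase I treated, column-purified) run on a customized 22-gene qRT-PCR array; ΔCt against mean of GAPDH and β-glucuronidase, fold-change relative to day 0 (pre-treatment).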

Structures are written as SMILES. Converted amounts (≈) assume the structure as drawn. The source made the active and inactive calls. No cut-off for these calls is given here.

Usually Tmax stands for the time from dosing to the highest level. By solubility is commonly meant the concentration that dissolves in the medium under given conditions. Low readings indicate a poorly soluble substance, high ones a readily soluble substance. With `CN1C[C@H](C(=O)Nc2ccc(Cl)cc2)[C@@H](c2ccc(/C=C/C(=O)Nc3ccccc3N)cc2)C1` [listing 1 of 2 here], the GI90 in the data set on Bel-7402 came to 1.2 µM; with SMMC-7721, 1.9 µM. In addition, the F in the data set with Mus musculus [1] turned out to be 100%. Further, the Tmax with Mus musculus [2] came out at 15 min. The same compound gave a solubility in data set [3] of 136 µg/mL (≈ 286 µM).

Consider `CN1C[C@H](C(=O)Nc2ccc(Cl)cc2)[C@@H](c2ccc(/C=C/C(=O)Nc3ccccc3N)cc2)C1` [listing 2 of 2 here], for which the inhibition result in the data set on SGC-7901 [4] is “Dose-dependent effect”. For the same compound, the result in the data set on Mus musculus [5], in the data set on Mus musculus [8] and with Mus musculus [9] was Active. Also, the Activity result with SGC-7901 [6] was “Dose-dependent effect”. For the same compound, in the data set on Mus musculus [7], the outcome was inactive.
